From ChEMBL document CHEMBL1255514, “Discovery of 8-azabicyclo[3.2.1]octan-3-yloxy-benzamides as selective antagonists of the kappa opioid receptor. Part 1” (Bioorg Med Chem Lett, 2010) come the findings set out here.

One data set has as its target Mu-type opioid receptor (Homo sapiens, UniProt P35372). The experiment in a line: Antagonist activity at human mu opioid receptor assessed as inhibition of DAMGO-stimulated [35S]GTPgammaS binding. It counts as functional. (In general: GTPγS resists hydrolysis and so accumulates on activated G proteins.)
Data set [1] deals with T1, Kappa-type opioid receptor (Homo sapiens, UniProt P41145). The data set can be described thus: Antagonist activity at human kappa opioid receptor assessed as inhibition of dynorphin A-induced [35S]GTPgammaS binding. It counts as functional.
T1 sequence (P41145 whole entry): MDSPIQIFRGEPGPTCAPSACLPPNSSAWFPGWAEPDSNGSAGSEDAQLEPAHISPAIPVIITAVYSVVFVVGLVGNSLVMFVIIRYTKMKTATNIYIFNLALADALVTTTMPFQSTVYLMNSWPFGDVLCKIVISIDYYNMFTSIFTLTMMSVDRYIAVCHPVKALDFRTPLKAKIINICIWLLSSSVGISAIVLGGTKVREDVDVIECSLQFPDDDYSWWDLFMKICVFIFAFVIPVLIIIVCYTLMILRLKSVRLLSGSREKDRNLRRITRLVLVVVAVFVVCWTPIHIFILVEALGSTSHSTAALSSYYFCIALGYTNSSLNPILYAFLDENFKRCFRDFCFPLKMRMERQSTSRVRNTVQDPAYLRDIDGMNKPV
In data set [2] the target is Delta-type opioid receptor (Homo sapiens, UniProt P41143). The data set can be described thus: Antagonist activity at human delta opioid receptor assessed as inhibition of SNC80-stimulated [35S]GTPgammaS binding. It counts as functional.
Chain of Delta-type opioid receptor (P41143 whole entry): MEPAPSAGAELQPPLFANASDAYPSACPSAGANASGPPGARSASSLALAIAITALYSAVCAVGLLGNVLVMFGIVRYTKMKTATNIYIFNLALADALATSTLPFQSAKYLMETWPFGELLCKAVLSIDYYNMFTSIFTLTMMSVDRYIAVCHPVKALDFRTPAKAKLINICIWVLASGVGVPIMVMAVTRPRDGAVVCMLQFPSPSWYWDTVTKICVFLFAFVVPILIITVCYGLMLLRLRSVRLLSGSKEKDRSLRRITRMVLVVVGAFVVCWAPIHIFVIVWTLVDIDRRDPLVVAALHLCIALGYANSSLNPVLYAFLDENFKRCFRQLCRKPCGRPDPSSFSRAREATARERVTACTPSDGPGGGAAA
Data set [3] deals with T1, Kappa-type opioid receptor. The experiment in a line: Binding affinity to kappa opioid receptor.
Data set [4] in a line: Apparent permeability from apical to basolateral side of MDCK cells expressing MDR1. It counts as ADME, cell-based, Canis lupus familiaris. To be noted: dog. The method in brief:
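MDCK cells stably expressing human MDR1 P-glycoprotein grown as monolayer; apical-to-basolateral transport rate reported in nm/s.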

In a further data set the test system is Plasma. The experiment in a line: Fraction unbound in rat plasma. It counts as ADME, cell-free.
Data set [5] can be described thus: Intrinsic clearance in rat liver microsomes. It counts as ADME, Microsome. In short, it runs like this:
(§1)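 Standard liver microsomal stability protocol using human or rat liver microsomes; intrinsic clearance expressed per mg microsomal protein per minute.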

The nature of data set [6]: Intrinsic clearance in human liver microsomes. It counts as ADME, Microsome. In short, it runs like this: as §1
A general note: Microsomes from liver hold many membrane-bound enzymes, among them those of drug oxidation.

In data set [7] the target is Voltage-gated inwardly rectifying potassium channel KCNH2 (Homo sapiens, UniProt Q12809).
Chain of Voltage-gated inwardly rectifying potassium channel KCNH2 (Q12809 whole entry): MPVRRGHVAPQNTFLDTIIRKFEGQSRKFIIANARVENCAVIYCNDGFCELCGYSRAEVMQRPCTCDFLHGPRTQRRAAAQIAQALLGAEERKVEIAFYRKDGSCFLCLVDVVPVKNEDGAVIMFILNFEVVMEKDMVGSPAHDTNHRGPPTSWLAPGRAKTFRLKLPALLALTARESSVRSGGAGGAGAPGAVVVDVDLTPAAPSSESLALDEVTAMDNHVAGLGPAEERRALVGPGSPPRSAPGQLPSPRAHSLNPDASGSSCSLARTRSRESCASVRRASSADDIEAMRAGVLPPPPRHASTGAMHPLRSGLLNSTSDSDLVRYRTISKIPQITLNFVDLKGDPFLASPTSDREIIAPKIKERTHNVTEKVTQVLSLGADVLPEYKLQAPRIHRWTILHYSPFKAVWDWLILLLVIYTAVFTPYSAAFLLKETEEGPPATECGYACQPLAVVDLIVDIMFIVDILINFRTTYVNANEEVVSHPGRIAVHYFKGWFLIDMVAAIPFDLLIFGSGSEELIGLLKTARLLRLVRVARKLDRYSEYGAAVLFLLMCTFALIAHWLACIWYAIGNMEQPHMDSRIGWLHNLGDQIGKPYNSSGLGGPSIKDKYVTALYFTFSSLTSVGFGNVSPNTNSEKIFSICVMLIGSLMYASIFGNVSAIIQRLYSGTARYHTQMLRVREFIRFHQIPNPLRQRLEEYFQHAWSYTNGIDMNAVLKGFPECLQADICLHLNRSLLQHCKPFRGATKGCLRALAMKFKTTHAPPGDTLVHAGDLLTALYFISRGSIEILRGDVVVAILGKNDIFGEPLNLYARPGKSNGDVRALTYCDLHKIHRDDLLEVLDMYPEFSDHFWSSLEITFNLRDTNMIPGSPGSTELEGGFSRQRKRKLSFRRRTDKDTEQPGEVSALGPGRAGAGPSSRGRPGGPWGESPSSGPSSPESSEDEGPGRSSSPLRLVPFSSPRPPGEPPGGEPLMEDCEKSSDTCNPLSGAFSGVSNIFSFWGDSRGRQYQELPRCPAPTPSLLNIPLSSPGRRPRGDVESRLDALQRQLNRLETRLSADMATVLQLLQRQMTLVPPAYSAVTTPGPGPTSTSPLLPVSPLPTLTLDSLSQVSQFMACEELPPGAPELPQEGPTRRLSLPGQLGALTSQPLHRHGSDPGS
The nature of data set [8]: Volume of distribution at steady state in Sprague-Dawley rat at 2 umol/kg, iv. It counts as ADME, organism-based. To be noted: in vivo, read-out: Vdss.
A further data set concerns Rattus norvegicus. The data set can be described thus: Antidiuretic activity against U50488-induced diuresis in sc dosed Sprague-Dawley rat. It counts as functional. Conditions: Urine, read-out: ID50 (the source's name).
Data set [9] in a line: Clearance in Sprague-Dawley rat at 2 umol/kg, iv. It counts as ADME, organism-based. To be noted: in vivo.
Data set [10] can be described thus: Half life in Sprague-Dawley rat at 2 umol/kg, iv. To be noted: in vivo. It counts as ADME, organism-based.
Data set [11] in a line: Ratio of drug level in brain to plasma in Sprague-Dawley rat at 5 umol/kg, iv. It counts as ADME, organism-based. To be noted: brain and plasma, read-out: BPR. In short, it runs like this: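 Total brain and plasma concentrations measured 2 h after a 5 µmol/kg intravenous infusion in rats; brain/plasma ratio calculated.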
A short description of data set [12]: Oral bioavailability in Sprague-Dawley rat at 6 umol/kg, po. It counts as ADME, organism-based. To be noted: in vivo.

Some results are limits rather than exact numbers.

Chain of Mu-type opioid receptor (P35372 whole entry): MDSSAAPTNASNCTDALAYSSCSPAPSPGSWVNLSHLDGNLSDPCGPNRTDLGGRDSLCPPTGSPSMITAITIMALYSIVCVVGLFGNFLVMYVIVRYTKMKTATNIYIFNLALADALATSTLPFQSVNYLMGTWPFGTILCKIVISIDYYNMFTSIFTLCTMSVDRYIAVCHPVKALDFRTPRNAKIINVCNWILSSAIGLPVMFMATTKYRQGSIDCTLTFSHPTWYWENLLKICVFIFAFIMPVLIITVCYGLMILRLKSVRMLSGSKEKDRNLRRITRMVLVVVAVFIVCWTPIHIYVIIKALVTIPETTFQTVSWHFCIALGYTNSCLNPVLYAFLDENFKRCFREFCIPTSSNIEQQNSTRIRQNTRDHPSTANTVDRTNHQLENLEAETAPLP

With `CC(C)[C@@H](CN1CC[C@@](C)(c2cccc(O)c2)[C@@H](C)C1)NC(=O)[C@H]1Cc2ccccc2CN1`, the IC50 on Mu-type opioid receptor was found to be 41 nM; in data set [1], 0.5 nM; in [2], 1280 nM. For the same molecule, the affinity in data set [3] corresponds to a Ki of 0.3 nM.
With `Cc1ccc(CN2[C@@H]3CC[C@H]2C[C@H](Oc2cccc(C(N)=O)c2)C3)o1`, the concentration for half-maximal inhibition (IC50) on Mu-type opioid receptor came to 10900 nM; in [1], 386 nM; in data set [2] it was 22000 nM.
As for `NC(=O)c1cccc(OC2CCN(CC3CC3)CC2)c1`, the IC50 in data set [1] is 28200 nM. Also, the affinity in [3], expressed as Ki, was 146 nM.
For `C[C@H](c1ccccc1)N1[C@@H]2CC[C@H]1C[C@H](Oc1cccc(C(N)=O)c1)C2`, the IC50 at Mu-type opioid receptor is over 24400 nM; in data set [1] it was 683 nM.
For `C[C@@H](c1ccccc1)N1[C@@H]2CC[C@H]1C[C@H](Oc1cccc(C(N)=O)c1)C2` the same measures were over 30000 nM and 20500 nM.
Regarding `O=C(Nc1cccc(NC(=O)c2cccc(N3CCOCC3)c2)c1)c1cccc(OC2CCN(CC3CC3)CC2)c1`, the half-maximal inhibitory concentration (IC50) on Mu-type opioid receptor is over 30000 nM; in [1] it was 77 nM; in [2], over 30000 nM. Further, the apical-to-basolateral permeability (Papp A→B) in data set [4] was under 1 ×10⁻⁶ cm/s. In addition, the affinity in data set [3], expressed as Ki, was 0.5 nM.
Regarding `Cc1ccc([C@@H](C)N2[C@@H]3CC[C@H]2C[C@H](Oc2cccc(C(N)=O)c2)C3)s1`, in data set [1], the IC50 is 111 nM.
With `COc1cccc([C@@H](C)N2[C@@H]3CC[C@H]2C[C@H](Oc2cccc(C(N)=O)c2)C3)c1`, the half-maximal inhibitory concentration (IC50) at Mu-type opioid receptor came to 1050 nM; in data set [1] it was 46 nM.
As for `NC(=O)c1cccc(OC2CCN(Cc3ccccc3)CC2)c1`, the IC50 was over 30000 nM on Mu-type opioid receptor, 585 nM in [1] and over 30000 nM in data set [2]. In data set [3], the affinity, expressed as Ki, was 75 nM.
Consider `Cc1ccc([C@@H](C)N2[C@@H]3CC[C@H]2C[C@H](Oc2cccc(C(N)=O)c2)C3)cn1`, for which the PPB in the data set with Plasma was 81%. In addition, the microsomal CLint in data set [5] is 14 µL/min/mg; in data set [6], under 4 µL/min/mg. Also, in data set [4], the Papp A→B was 9.1 ×10⁻⁶ cm/s.
Take `C[C@H](c1ccnc(Cl)c1)N1[C@@H]2CC[C@H]1C[C@H](Oc1cccc(C(N)=O)c1)C2`: the 50% inhibitory concentration (IC50) on Mu-type opioid receptor was 22900 nM; in data set [1], 307 nM.
Consider `NC(=O)c1cccc(O[C@@H]2C[C@H]3CC[C@@H](C2)N3Cc2cccs2)c1`, for which the half-maximal inhibitory concentration (IC50) at Mu-type opioid receptor was 9360 nM; in [1] it was 215 nM; in [2], over 30000 nM; in data set [7], 430 nM.
On to `Cc1ccc(CN2[C@@H]3CC[C@H]2C[C@H](Oc2cccc(C(N)=O)c2)C3)s1`, for which the PPB with Plasma is listed as 50%. In addition, the Vd in [8] came out at 5.1 L/kg. Further, the ED50 in the data set on Rattus norvegicus is 0.006 µmol/kg. The molecule further showed a clearance in data set [9] of 113 mL/min/kg. For the same molecule, the half-life in data set [10] is 1 h. For the same molecule, the Kp in [11] turned out to be 4. The intrinsic metabolic clearance (microsomal CLint) in [5] stood at 379 µL/min/mg; in data set [6], 31 µL/min/mg. In data set [12], the bioavailability was determined as 1.7%. In addition, the Papp A→B in [4] came to 13 ×10⁻⁶ cm/s.
For `NC(=O)c1cccc(O[C@@H]2C[C@H]3CC[C@@H](C2)N3CCc2ccccc2)c1`, the IC50 on Mu-type opioid receptor came to 424 nM; in data set [1], 754 nM; in data set [2], 2150 nM.
For `NC(=O)c1cccc(O[C@@H]2C[C@H]3CC[C@@H](C2)N3CCCc2ccccc2)c1` the same measures were 659 nM, 342 nM and 4000 nM.
For the molecule `Cc1ccc(CN2[C@@H]3CC[C@H]2C[C@H](Oc2cccc(C(N)=O)c2)C3)cc1`, the IC50 stood at 482 nM at Mu-type opioid receptor, 49 nM in [1] and 10900 nM in [2].
Turning to `Cc1ccccc1CN1[C@@H]2CC[C@H]1C[C@H](Oc1cccc(C(N)=O)c1)C2`, the IC50 at Mu-type opioid receptor was 17600 nM; in data set [2] it was over 30000 nM.
As for `NC(=O)c1cccc(O[C@@H]2C[C@H]3CC[C@@H](C2)N3Cc2ccncc2)c1`, the IC50 in data set [2] was over 24700 nM.
Turning to `NC(=O)c1cccc(O[C@@H]2C[C@H]3CC[C@@H](C2)N3Cc2cccnc2)c1`, the IC50 was 2890 nM on Mu-type opioid receptor, 431 nM in [1] and over 21900 nM in data set [2].
For the molecule `NC(=O)c1cccc(O[C@@H]2C[C@H]3CC[C@@H](C2)N3Cc2ccccn2)c1`, the IC50 was 19000 nM at Mu-type opioid receptor, 3160 nM in [1], over 30000 nM in [2] and 1900 nM in [7].
For the molecule `CN1[C@@H]2CC[C@H]1C[C@H](Oc1cccc(C(N)=O)c1)C2`, the IC50 in [1] came to 12600 nM.
As to `NC(=O)c1cccc(O[C@@H]2C[C@H]3CC[C@@H](C2)N3CC2CC2)c1`, the IC50 at Mu-type opioid receptor was over 30000 nM; in data set [1] it was 6690 nM; in data set [2] it was over 30000 nM.
With `NC(=O)c1cccc(O[C@@H]2C[C@H]3CC[C@@H](C2)N3CC2CCCCC2)c1`, the Vd in data set [8] came to 9.5 L/kg. Further, in data set [9], the clearance is 184 mL/min/kg. The molecule also showed a half-life in data set [10] of 1 h. Moreover, the Kp in [11] came to 5. For the same molecule, the intrinsic clearance (microsomal CLint) in [5] was 196 µL/min/mg; in data set [6], under 4 µL/min/mg. The same molecule gave a bioavailability in [12] of 1.8%. Besides, the Papp A→B in data set [4] is 8.3 ×10⁻⁶ cm/s.
Take `NC(=O)c1cccc(O[C@@H]2C[C@H]3CC[C@@H](C2)N3Cc2ccc3c(c2)OCO3)c1`: the IC50 at Mu-type opioid receptor was 307 nM; in [1], 11 nM; in data set [2], 4840 nM.
Consider `CS(=O)(=O)Cc1ccc(CN2[C@@H]3CC[C@H]2C[C@H](Oc2cccc(C(N)=O)c2)C3)cc1`, for which the IC50 on Mu-type opioid receptor worked out at 576 nM; in data set [1] it was 39 nM; in data set [2], 5390 nM.
Regarding `Cn1cc(CN2[C@@H]3CC[C@H]2C[C@H](Oc2cccc(C(N)=O)c2)C3)cn1`, the values for the IC50 (on Mu-type opioid receptor; in data set [1]; in data set [2]) were 9430 nM, 524 nM and over 27300 nM, respectively.
Take `NC(=O)c1cccc(O[C@@H]2C[C@H]3CC[C@@H](C2)N3CC(=O)N2CCCC2)c1`: the half-maximal inhibitory concentration (IC50) is 21100 nM at Mu-type opioid receptor, 3410 nM in data set [1], over 30000 nM in data set [2] and over 33000 nM in data set [7].
As to `NC(=O)c1cccc(O[C@@H]2C[C@H]3CC[C@@H](C2)N3CC(=O)Nc2ccccc2)c1`, the IC50 at Mu-type opioid receptor worked out at 253 nM; in data set [1], 345 nM; in data set [2], 2670 nM; in data set [7], 720 nM.
`CC(c1ccccc1)N1[C@@H]2CC[C@H]1C[C@H](Oc1cccc(C(N)=O)c1)C2` (stereo partly specified): the IC50 on Mu-type opioid receptor was 19800 nM; in data set [1], 1000 nM.
As for `Cc1ccc(C(C)N2[C@@H]3CC[C@H]2C[C@H](Oc2cccc(C(N)=O)c2)C3)s1` (stereo partly specified), in data set [1], the IC50 came out at 355 nM.
Take `Cc1ccccc1C(C)N1[C@@H]2CC[C@H]1C[C@H](Oc1cccc(C(N)=O)c1)C2` (stereo partly specified): the values for the IC50 (on Mu-type opioid receptor; in data set [1]) were 16800 nM and 846 nM, respectively.
Take `NC(=O)c1cccc(O[C@@H]2C[C@H]3CC[C@@H](C2)N3C2CCCc3ccccc32)c1` (stereo partly specified): the concentration for half-maximal inhibition (IC50) on Mu-type opioid receptor came to 22700 nM; in data set [1] it was 2190 nM.
For `NC(=O)c1cccc(O[C@@H]2C[C@H]3CC[C@@H](C2)N3C2CCCCC2)c1` the same measures were 9410 nM and 1130 nM.
With `CC(C)(c1ccccc1)N1[C@@H]2CC[C@H]1C[C@H](Oc1cccc(C(N)=O)c1)C2`, in [1], the IC50 amounted to 13300 nM.
With `NC(=O)c1cccc(O[C@@H]2C[C@H]3CC[C@@H](C2)N3C2(c3ccccc3)CC2)c1`, the IC50 at Mu-type opioid receptor is over 30000 nM; in [1], 24200 nM.
With `CC(c1ccncc1)N1[C@@H]2CC[C@H]1C[C@H](Oc1cccc(C(N)=O)c1)C2` (stereo partly specified), the concentration for half-maximal inhibition (IC50) at Mu-type opioid receptor is over 30000 nM.

In general, IC50 refers to the point on the concentration scale where inhibition reaches its midpoint. The term Ki denotes a measure of affinity in units of concentration, obtained from inhibition or displacement. In general, Papp A→B refers to how fast a substance crosses the layer from the apical side. The microsomal CLint is a measure of how fast metabolising enzymes remove a compound, apart from limits set by blood flow. Read a high microsomal CLint as rapid turnover. What is called clearance is the rate of elimination divided by the concentration. As a reminder, the half-life is the time needed for the level to fall by half in the phase considered. The low end stands for fast loss, the high end for slow loss. One may read the bioavailability as dose-corrected exposure relative to a reference, in per cent. A lower bioavailability goes with poor availability.
